From the RNAGym collection of RNA variant scans (doi:10.1126/science.aae0568) come the findings set out here.

Variants at the floor of the assay were thinned out. A value given as a limit tells only on which side of the number the result lay.

The chains are these.
B1: tRNA (parent)
chain: GUUCCGUUGGCGUAAUGGUAACGCGUCUCCCUCCUAAGGAGAAGACUGCGGGUUCGAGUCCCGUACGGAACG

The data set covers variants of B1. Kind of data set: yeast fitness relative to wild type (ratio to wild type); higher = fitter; tRNA-Arg(CCU), competitive growth, 37 C, YPD. An outline of the steps: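 Start and end populations of a pooled competition were compared by 100-nucleotide paired-end sequencing of gene amplicons. The Saccharomyces cerevisiae strains carried tRNA-Arg(CCU) gene variants at the native genomic locus, synthesised with a 3% per-site mutation rate at 69 sites, and competed in YPD at 37°C for 24 hours in six parallel replicates. Darwinian fitness relative to wild type was based on the change in genotype frequencies. Genotypes required ≥ 100 starting reads, and estimates < 0.5 were set to 0.5.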
For the variant A21C G56A, the yeast fitness is 0.946.

Consider C5A G67U, for which the yeast fitness amounted to 0.865. Regarding U19C A21G C22U, the yeast fitness was 0.552. As to C11G G25A A36U C60U, the yeast fitness was no more than 0.5. With A15C G17A G18A A36C C55U C66A, the yeast fitness amounted to 0.529. As for G6A G9C C31U C62U G68C, the figure is no more than 0.5. As for C30U C34G A40C C49G G68C, the figure is no more than 0.5. In the case of G25U U32C A36U G56C A65C it was no more than 0.5; in that of G23C A42G, 0.575; in that of C30A G56A, 1.04. Take U26C C33U U53A C66A: the yeast fitness was no more than 0.5. As to U7G C49G, the yeast fitness came to 0.729. In the case of A14C G25C C66U it was 0.531. In the case of G12A C55A, the yeast fitness turned out to be 0.6. In the case of C5A A15U C31G G39A A57U C60A it was no more than 0.5; in that of A14G C22G U64A, no more than 0.5. For the variant C4G C5U C11U A14G, the yeast fitness is no more than 0.5. Consider C4U C61U A70G, for which the yeast fitness is 0.777. As for U2C G6A A57U C62U, the figure is no more than 0.5. In the case of C5G U13C C62U it was 0.602; in that of U59C C62U, 0.814; in that of C27U C62U G67A, 0.573. As for G23C U28A, the figure is 0.559; as for C4U A15C G51C A57G, no more than 0.5.

Regarding U13A G48C C55G, the yeast fitness is 0.554. Turning to C11U A36G A70G, the yeast fitness was 0.672. In the case of C4G C5U G51A U53C C62U it was no more than 0.5; in that of C5A C31G G63U, no more than 0.5; in that of G17C C24U, 0.607. As for C5U U64A G67U, the figure is no more than 0.5; as for U2G C34G G39C, no more than 0.5; as for A36C A42U A43G G63C, 0.509. For C27A G50C C62G C66U, the yeast fitness was 0.606. For the variant G39U G52A G67U, the yeast fitness was no more than 0.5. As for A40U G44C, the figure is 0.954. Regarding A20G A65G, the yeast fitness worked out at 0.986. As to C31U A36C, the yeast fitness came to 0.842.

For U13C C22A, the yeast fitness was 0.791.

Turning to C5A G6C C11G U19A C49A, the yeast fitness is 0.571. Take C4G C55U C61A: the yeast fitness was no more than 0.5. Consider C5U U28A A69C, for which the yeast fitness was determined as 0.541. Take U13A C24U G51C: the yeast fitness worked out at 0.542. In the case of U2A C11G C31G it was 0.6; in that of U19G A40C, 0.732; in that of C5G C22U C62A A65C, no more than 0.5. On to C11U U35C A70G, for which the yeast fitness turned out to be 0.641.

On to C29G C30U G58A, for which the yeast fitness was 0.608. On to G9A C24G C34G A69U, for which the yeast fitness is 0.533. As for C30G A57U C60G A65U, the yeast fitness is 0.531. As for U8C A42G C49G C62A, the figure is no more than 0.5.

With C33U C61U A69G, the yeast fitness is no more than 0.5. Take G17C A20U C27U U53C: the yeast fitness worked out at 0.619. In the case of C61U C66U it was 0.929. Consider U3A C4U U7A C24U A70U, for which the yeast fitness was no more than 0.5. As for C22G C34G A43U C49A, the figure is no more than 0.5. As for U7A C29U C31A, the figure is no more than 0.5.

In the case of G18C G23C G48A, the yeast fitness was no more than 0.5. In the case of G25A C49U A70C it was 0.845; in that of C5U U16G A43G G67C, no more than 0.5; in that of C24U C62A A69G, 0.502. In the case of U7C C27A U64G it was no more than 0.5; in that of U19C C49A A57C, 0.599; in that of U13A C66U G68C, 0.51. In the case of G17C U32A C46A A69U it was no more than 0.5; in that of C5U C24A G67C, 0.547; in that of U3A U13C C29A A43G G67C, 0.595. On to C5U G9A C22U, for which the yeast fitness was determined as 0.593.

Regarding C30G U64A, the yeast fitness worked out at 0.784. In the case of A20C G44A C60A G67A it was no more than 0.5; in that of A20G A45C A70C, 0.789.

G6A C27G A36C A42C: the yeast fitness was 0.58. With A40C A43C, the yeast fitness is 1.04. C24U A43U U47G: the yeast fitness was no more than 0.5. For the variant A15G C60G C62U, the yeast fitness is no more than 0.5. In the case of G12A U35C it was 0.83; in that of U3A C31G A43U, 0.597. For G10A C27A U35C, the yeast fitness was no more than 0.5. Take G23C C31A C49G C55A: the yeast fitness is 0.534. For the variant C4U C5A, the yeast fitness was 0.796.

On to U26G C61U G67A, for which the yeast fitness was no more than 0.5. Take G9C A14G A45G: the yeast fitness is no more than 0.5. As for G9A C22A U53A A57G, the figure is 0.554. In the case of A14C G17C C31U A37C, the yeast fitness amounted to 0.577. In the case of C24G C30A G44C U47C it was 0.567. As for U3C C22U C66U, the figure is 0.552. In the case of A37C G51A U53C C62A, the yeast fitness was no more than 0.5. As for C24A C33A C49U U54G, the figure is 0.58; as for C5A C31U G48C C55A A69C, no more than 0.5. Consider A20G A45C G50A U54G, for which the yeast fitness was no more than 0.5.

Turning to C11U C24G C33A A40C U53C, the yeast fitness was determined as 0.626. For the variant U8G U26A A43C C49U C55G C60A, the yeast fitness was no more than 0.5.

C5A A21C C30G C34U G38C C49U C55U A70C: the yeast fitness was no more than 0.5.

Turning to G9A C24U, the yeast fitness came out at 0.997. As for C46A G67A, the figure is 0.88. Turning to C22G C34U C60U C62U A70C, the yeast fitness was no more than 0.5. In the case of A21G G67A it was 0.956; in that of A20C C33A G39A, no more than 0.5. As for G12A A15G C29G G48A C62U C66U, the figure is no more than 0.5; as for C24G A42U, 0.559; as for G6A C11G A45U A57G A70G, no more than 0.5. For the variant C62G A65U A69U, the yeast fitness stood at 0.535. As for C29U G38C A45G G51C, the figure is no more than 0.5; as for A43U G48C C55U, no more than 0.5; as for U2A C49U C62U, 0.522. On to C4U C27A A43U G51C, for which the yeast fitness is no more than 0.5. As for U35C A37U C46G U54C C61A, the figure is no more than 0.5; as for C24U U26A U28G G52A, no more than 0.5.

A36U G58C A65U: the yeast fitness is no more than 0.5. As to A37C C49U C55A C60A, the yeast fitness was no more than 0.5.

For the variant A14U G23A C29G C46A C55G G68A, the yeast fitness was no more than 0.5. In the case of G10C A15C C24U U54C C60A C62A it was 0.585; in that of G44A G56C C62U, 0.695; in that of A14G A20U C29G C33U, 0.543.

Take G12C C27U G50A: the yeast fitness is no more than 0.5.

Consider C5A U26A C27G C30G A36U G38C C46U C49G A65U, for which the yeast fitness was no more than 0.5. In the case of C5U A14C A21C it was 0.552. In the case of C4U G10A C11G A20G C27G C29U A65U it was no more than 0.5. As for U26A G48A C62A, the figure is 0.605; as for U3C U7A C27A, no more than 0.5. G12C C31G C49G C55G A69U: the yeast fitness was found to be 0.527. With C11A C55A, the yeast fitness was no more than 0.5. As to U7C A70C, the yeast fitness was determined as 0.742. As for U2C U7A C22A A36U A45U C60U C62U C66U, the figure is 0.541; as for C5G G23A A43U A65G G68A, no more than 0.5. In the case of U3A C5A it was 0.806. In the case of C46A C49G C55U it was 0.563; in that of G18C C62G C66A, no more than 0.5. U19A G58A A69U: the yeast fitness was 1.2.

Consider C24G G41A G44A U53A C66U, for which the yeast fitness is no more than 0.5. G10A C33U C49U: the yeast fitness is 0.663.

As to G18A A43U, the yeast fitness came to 0.637.

Turning to G17A C34U C46G A65U, the yeast fitness was no more than 0.5.

For G6C A14C U54C, the yeast fitness is no more than 0.5.

As for A21U A42G C55U A70C, the yeast fitness amounted to 0.603. As for U7A U16C, the yeast fitness is 0.751.

Take C33A C61A C62U C66U: the yeast fitness worked out at 0.562. As for U8A A15C A21G C27U C46U, the figure is no more than 0.5. As for U3A A21U G51C, the figure is no more than 0.5; as for C22G U35G A40C, no more than 0.5. Regarding G23C C46U C62U, the yeast fitness was 0.592. As for C11G C29U C46G, the figure is no more than 0.5; as for A14G C27G C30U C31G, 0.76; as for U2G C31A G56U G67A A70C, no more than 0.5. In the case of A20G G23C, the yeast fitness was found to be 0.727. For the variant U35G U64C A69C, the yeast fitness is no more than 0.5. As for G6A A65C, the figure is 0.945. Consider G6A G9C A42U A43U A65G G68A A70C, for which the yeast fitness came out at 0.663. Take G17A U32C: the yeast fitness amounted to 0.704. In the case of G25A A45G G52A U54A it was no more than 0.5. As for C4U U13A G23A C24A A36U G39C C62A U64A, the figure is no more than 0.5. In the case of C22U A37C G52C C62U it was no more than 0.5; in that of U2A G23A C29G, 0.666; in that of U3C C46A G48A, 0.877. As for A40U A57G U59C U64G, the yeast fitness was no more than 0.5.

In the case of U2C G12C A14G C29U U59G G63C, the yeast fitness was no more than 0.5. In the case of C4U C27G it was 0.656; in that of G67C G68A, 0.874; in that of C29G C31U A37U C62U A70G, no more than 0.5. For C5G C30A A40G A70U, the yeast fitness is no more than 0.5. As for A40G A65G, the figure is 0.984.

Consider A40U C66U, for which the yeast fitness was 0.904.

In the case of U7A C11U A36U G58C, the yeast fitness was no more than 0.5. As for G51C C60U G63A U64G, the figure is no more than 0.5; as for U3A G6U G12C C22A, no more than 0.5; as for A14U U16C A21G C24U C46G C62U, no more than 0.5. For A14U C34G A43C A70U, the yeast fitness was no more than 0.5.

With C33G U53A, the yeast fitness was 0.65.
